From ChEMBL document CHEMBL4715682, “Potent trifluoromethoxy, trifluoromethylsulfonyl, trifluoromethylthio and pentafluorosulfanyl containing (1,3,4-oxadiazol-2-yl)benzamides against drug-resistant Gram-positive bacteria” (RSC Med Chem, 2020)
In brackets after ≈: the same amount, converted by molar mass. Activity calls are given as the source filed them. No cut-off for these calls is given here.

Assays:
Staphylococcus aureus [1] = experiment: Antibacterial activity against Staphylococcus aureus ATCC 25923 assessed as inhibition of visible bacterial growth incubated for 18 to 20 hrs by CLSI method; type: functional; conditions: time 18-20 hrs
Summary of the method: (§1)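 CLSI broth microdilution. Strains grown aerobically overnight on tryptic soy agar at 37 °C, adjusted to 0.5 McFarland and diluted in cation-adjusted Mueller–Hinton broth to about 5×10^5 CFU/mL. Compounds and control drugs serially diluted across the plate. Incubated aerobically at 37 °C for 18-20 h. MIC is the lowest concentration with no visible growth.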

Staphylococcus aureus [2] = experiment: Antibacterial activity against methicillin-resistant Staphylococcus aureus ATCC 33592 assessed as inhibition of visible bacterial growth incubated for 18 to 20 hrs by CLSI method; type: functional; conditions: time 18-20 hrs; summary of the method: as §1
Staphylococcus aureus [3] = experiment: Antibacterial activity against methicillin-sensitive Staphylococcus aureus ATCC 6538 assessed as inhibition of visible bacterial growth incubated for 18 to 20 hrs by CLSI method; type: functional; conditions: time 18-20 hrs; summary of the method: as §1
Staphylococcus aureus [4] = experiment: Antibacterial activity against methicillin-sensitive Staphylococcus aureus NRS 107 assessed as inhibition of visible bacterial growth incubated for 18 to 20 hrs by CLSI method; type: functional; conditions: time 18-20 hrs; summary of the method: as §1
Staphylococcus aureus [5] = experiment: Antibacterial activity against methicillin-resistant Staphylococcus aureus NRS 119 assessed as inhibition of visible bacterial growth incubated for 18 to 20 hrs by CLSI method; type: functional; conditions: time 18-20 hrs; summary of the method: as §1
Staphylococcus aureus [6] = experiment: Antibacterial activity against methicillin-resistant Staphylococcus aureus NRS382 assessed as inhibition of visible bacterial growth incubated for 18 to 20 hrs by CLSI method; type: functional; conditions: time 18-20 hrs; summary of the method: as §1
Staphylococcus aureus [7] = experiment: Antibacterial activity against methicillin-resistant Staphylococcus aureus NRS383 assessed as inhibition of visible bacterial growth incubated for 18 to 20 hrs by CLSI method; type: functional; conditions: time 18-20 hrs; summary of the method: as §1
Staphylococcus aureus [8] = experiment: Antibacterial activity against methicillin-resistant Staphylococcus aureus NRS384 assessed as inhibition of visible bacterial growth incubated for 18 to 20 hrs by CLSI method; type: functional; conditions: time 18-20 hrs; summary of the method: as §1
Staphylococcus aureus [9] = experiment: Antibacterial activity against methicillin-resistant Staphylococcus aureus NRS123 assessed as inhibition of visible bacterial growth incubated for 18 to 20 hrs by CLSI method; type: functional; conditions: time 18-20 hrs; summary of the method: as §1
Staphylococcus aureus [10] = experiment: Antibacterial activity against methicillin-resistant Staphylococcus aureus NRS385 assessed as inhibition of visible bacterial growth incubated for 18 to 20 hrs by CLSI method; type: functional; conditions: time 18-20 hrs; summary of the method: as §1
Staphylococcus aureus [11] = experiment: Antibacterial activity against methicillin-resistant Staphylococcus aureus NRS386 assessed as inhibition of visible bacterial growth incubated for 18 to 20 hrs by CLSI method; type: functional; conditions: time 18-20 hrs; summary of the method: as §1
Staphylococcus aureus [12] = experiment: Antibacterial activity against methicillin-resistant Staphylococcus aureus NRS387 assessed as inhibition of visible bacterial growth incubated for 18 to 20 hrs by CLSI method; type: functional; conditions: time 18-20 hrs; summary of the method: as §1
Staphylococcus aureus [13] = experiment: Antibacterial activity against vancomycin-resistant Staphylococcus aureus 10 assessed as inhibition of visible bacterial growth incubated for 18 to 20 hrs by CLSI method; type: functional; conditions: time 18-20 hrs; summary of the method: as §1
Staphylococcus aureus [14] = experiment: Antibacterial activity against vancomycin-resistant Staphylococcus aureus 12 assessed as inhibition of visible bacterial growth incubated for 18 to 20 hrs by CLSI method; type: functional; conditions: time 18-20 hrs; summary of the method: as §1
[15] = system: Staphylococcus epidermidis; experiment: Antibacterial activity against Staphylococcus epidermidis NRS101 assessed as inhibition of visible bacterial growth incubated for 18 to 20 hrs by CLSI method; type: functional; conditions: time 18-20 hrs
Summary of the method: (§2)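 Broth microdilution per CLSI. Strains grown aerobically overnight on TSA at 37 °C, suspended to 0.5 McFarland, diluted in CAMHB to about 5×10^5 CFU/mL. Agents serially diluted across plate; aerobic incubation 37 °C for 18-20 h. MIC = lowest concentration completely preventing visible growth.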

Listeria monocytogenes = experiment: Antibacterial activity against Listeria monocytogenes ATCC 19111 assessed as inhibition of visible bacterial growth incubated for 18 to 20 hrs by CLSI method; type: functional; conditions: time 18-20 hrs; summary of the method: as §2
Staphylococcus aureus [16] = experiment: Bactericidal activity against methicillin-resistant Staphylococcus aureus ATCC 33592 assessed as reduction in bacterial growth incubated for 18 hrs by CLSI method; type: functional
Staphylococcus aureus [17] = experiment: Antibacterial activity against methicillin-resistant Staphylococcus aureus ATCC 33592 assessed as reduction in bacterial count at 3 x MIC incubated upto 24 hrs by time kill analysis; type: functional; conditions: time hrs <=24
Summary of the method: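 Time-kill assay. […] Samples taken at 0, 2, 4, 8, 12 and 24 h, serially diluted in PBS and plated on tryptic soy agar. Viable CFU/mL counted after 18-20 h at 37 °C.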

Staphylococcus aureus [18] = experiment: Antibacterial activity against methicillin-resistant Staphylococcus aureus NRS483 assessed as inhibition of visible bacterial growth incubated for 18 to 20 hrs by CLSI method; type: functional; conditions: time 18-20 hrs; summary of the method: as §1
Staphylococcus aureus [19] = experiment: Antibacterial activity against methicillin-resistant Staphylococcus aureus NRS484 assessed as inhibition of visible bacterial growth incubated for 18 to 20 hrs by CLSI method; type: functional; conditions: time 18-20 hrs; summary of the method: as §1
Streptococcus pneumoniae [20] = experiment: Antibacterial activity against cephalosporin-resistant Streptococcus pneumoniae ATCC 51916 assessed as inhibition of visible bacterial growth incubated for 18 to 20 hrs by CLSI method; type: functional; conditions: time 18-20 hrs; summary of the method: as §1
Streptococcus pneumoniae [21] = experiment: Antibacterial activity against […] Streptococcus pneumoniae ATCC 700677 assessed as inhibition of visible bacterial growth incubated for 18 to 20 hrs by CLSI method; type: functional; conditions: time 18-20 hrs; summary of the method: as §1
Enterococcus faecalis [22] = experiment: Antibacterial activity against vancomycin- resistant Enterococcus faecalis ATCC 51299 assessed as inhibition of visible bacterial growth incubated for 18 to 20 hrs by CLSI method; type: functional; conditions: time 18-20 hrs; summary of the method: as §1
Enterococcus faecalis [23] = experiment: Antibacterial activity against vancomycin- resistant Enterococcus faecalis ATCC 700221 assessed as inhibition of visible bacterial growth incubated for 18 to 20 hrs by CLSI method; type: functional; conditions: time 18-20 hrs; summary of the method: as §1
Escherichia coli = experiment: Antibacterial activity against Escherichia coli ATCC 25404 assessed as inhibition of visible bacterial growth at 16 ug/ml incubated for 18 to 20 hrs by CLSI method; type: functional, organism-based; conditions: B ATCC 25404, dose 16.0 µg/ml, time 18-20 hrs; summary of the method: as §1
Pseudomonas aeruginosa = experiment: Antibacterial activity against Pseudomonas aeruginosa ATCC 27853 assessed as inhibition of visible bacterial growth at 16 ug/ml incubated for 18 to 20 hrs by CLSI method; type: functional, organism-based; conditions: dose 16.0 µg/ml, time 18-20 hrs; summary of the method: as §1
Acinetobacter baumannii = experiment: Antibacterial activity against Acinetobacter baumannii ATCC 19606 RW4 assessed as inhibition of visible bacterial growth at 16 ug/ml incubated for 18 to 20 hrs by CLSI method; type: functional, organism-based; conditions: ATCC 19606 = CIP 70.34 = JCM 6841 RW4, dose 16.0 µg/ml, time 18-20 hrs; summary of the method: as §1
Caco-2 = experiment: Cytotoxicity against human Caco2 cells assessed as reduction in cell viability at 128 ug/ml incubated for 2 hrs by MTS assay; type: cell-based; conditions: caco-2, 2 h, dose 128 µg/ml
[24] = Hemolytic activity in human RBC at 128 ug/ml incubated for 60 mins relative to control; type: ADME, cell-based, Erythrocyte; conditions: red blood cells (erythrocytes), dose 128 µg/ml, read-out: Activity
Summary of the method: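 Single-donor human erythrocytes as a 5% v/v suspension in PBS. Compounds serially diluted in PBS, in triplicate, and incubated with RBCs at 37 °C for 60 min. PBS served as the negative control and Triton-X as the positive control. Samples spun at 4,000 rpm for 5 min and supernatant absorbance read at 540 nm. Percent hemolysis = 100×(sample−negative)/(positive−negative).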

Staphylococcus aureus [25] = experiment: Synergistic antibacterial activity against methicillin-resistant Staphylococcus aureus ATCC 33592 assessed as fractional inhibitory concentration index in presence of linezolid by checkerboard assay; type: functional
Staphylococcus aureus [26] = experiment: Synergistic antibacterial activity against methicillin-resistant Staphylococcus aureus ATCC 33592 assessed as fractional inhibitory concentration index in presence of methicillin by checkerboard assay; type: functional
Staphylococcus aureus [27] = experiment: Synergistic antibacterial activity against methicillin-resistant Staphylococcus aureus ATCC 33592 assessed as fractional inhibitory concentration index in presence of daptomycin by checkerboard assay; type: functional
Staphylococcus aureus [28] = experiment: Synergistic antibacterial activity against methicillin-resistant Staphylococcus aureus ATCC 33592 assessed as fractional inhibitory concentration index in presence of Vancomycin; type: functional
J774 = experiment: Cytotoxicity against mouse J774 cells assessed as reduction in cell viability at 32 ug/ml incubated for 24 hrs by MTS assay; type: cell-based; conditions: j774, 24 h, dose 32 µg/ml
Staphylococcus aureus [29] = experiment: Antibacterial activity against methicillin-resistant Staphylococcus aureus USA400 infected in mouse J774 cells assessed as log reduction in intracellular growth at 8 ug/ml incubated for 18 to 22 hrs; type: functional; conditions: dose 8 µg/ml; time 18-22 hrs
Summary of the method: (§3)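 J774 murine macrophages grown in DMEM with 10% FBS at 37 °C, 5% CO2. Cells infected with MRSA USA400 at MOI about 10:1 for 1 h, then washed with gentamicin to remove extracellular bacteria. Agents added at 8 or 16 μg/mL in triplicate, with DMSO vehicle control, for 24 h. Cells lysed with 0.1% Triton-X, lysates plated on tryptic soy agar, and CFU counted after 18-22 h at 37 °C. Analysed by two-way ANOVA with Dunnett's test.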

Staphylococcus aureus [30] = experiment: Antibacterial activity against methicillin-resistant Staphylococcus aureus USA400 infected in mouse J774 cells assessed as log reduction in intracellular growth at 16 ug/ml incubated for 18 to 22 hrs; type: functional; conditions: dose 16 µg/ml; time 18-22 hrs; summary of the method: as §3

SMILES	MIC (Staphylococcus aureus [1]) [µg/mL]	MIC (Staphylococcus aureus [2]) [µg/mL]	MIC (Staphylococcus aureus [3]) [µg/mL]	MIC (Staphylococcus aureus [4]) [µg/mL]	MIC (Staphylococcus aureus [5]) [µg/mL]	MIC (Staphylococcus aureus [6]) [µg/mL]	MIC (Staphylococcus aureus [7]) [µg/mL]	MIC (Staphylococcus aureus [8]) [µg/mL]	MIC (Staphylococcus aureus [9]) [µg/mL]	MIC (Staphylococcus aureus [10]) [µg/mL]	MIC (Staphylococcus aureus [11]) [µg/mL]	MIC (Staphylococcus aureus [12]) [µg/mL]	MIC (Staphylococcus aureus [13]) [µg/mL]	MIC (Staphylococcus aureus [14]) [µg/mL]	MIC [15] [µg/mL]	MIC (Listeria monocytogenes) [µg/mL]	MBC (Staphylococcus aureus [16]) [µg/mL]	Activity (Staphylococcus aureus [17]) [log10CFU/ml]	also measured
O=C(Nc1nnc(-c2cccs2)o1)c1cc(C(F)(F)F)n[nH]1	> 64	> 64	–	–	–	–	–	–	–	–	–	–	–	–	–	–	–	–	–
O=C(Nc1nnc(-c2cccs2)o1)c1ccc([N+](=O)[O-])cc1	4 (≈ 12.6 µM)	8 (≈ 25.3 µM)	–	–	–	–	–	–	–	–	–	–	–	–	–	–	–	–	–
CC(=O)NC[C@H]1CN(c2ccc(N3CCOCC3)c(F)c2)C(=O)O1 [LINEZOLID]	–	–	0.5 (≈ 1.48 µM)	0.5 (≈ 1.48 µM)	> 64	1 (≈ 2.96 µM)	1 (≈ 2.96 µM)	1 (≈ 2.96 µM)	1 (≈ 2.96 µM)	1 (≈ 2.96 µM)	1 (≈ 2.96 µM)	1 (≈ 2.96 µM)	> 64	> 64	1 (≈ 2.96 µM)	0.5 (≈ 1.48 µM)	> 128	1.7	–
O=C(Nc1nnc(-c2cccs2)o1)c1ccc(SC(F)(F)F)cc1	0.5 (≈ 1.35 µM)	0.5 (≈ 1.35 µM)	0.5 (≈ 1.35 µM)	0.25 (≈ 0.673 µM)	0.5 (≈ 1.35 µM)	0.5 (≈ 1.35 µM)	0.25 (≈ 0.673 µM)	0.5 (≈ 1.35 µM)	0.5 (≈ 1.35 µM)	2 (≈ 5.39 µM)	0.5 (≈ 1.35 µM)	0.125 (≈ 0.337 µM)	0.5 (≈ 1.35 µM)	0.5 (≈ 1.35 µM)	0.25 (≈ 0.673 µM)	0.5 (≈ 1.35 µM)	1 (≈ 2.69 µM)	4.2	MIC (Staphylococcus aureus [18]): 0.5 µg/mL (≈ 1.35 µM); MIC (Staphylococcus aureus [19]): 0.5 µg/mL (≈ 1.35 µM); MIC (Streptococcus pneumoniae [20]): 0.25 µg/mL (≈ 0.673 µM); MIC (Streptococcus pneumoniae [21]): 0.25 µg/mL (≈ 0.673 µM); MIC (Enterococcus faecalis [22]): 4 µg/mL (≈ 10.8 µM); MIC (Enterococcus faecalis [23]): 4 µg/mL (≈ 10.8 µM); inhibition (Escherichia coli): inactive; inhibition (Pseudomonas aeruginosa): inactive; inhibition (Acinetobacter baumannii): inactive; Activity (Caco-2): Non-Toxic; hemolysis at 1 h, 128 ug/ml [24]: 19%; fractional inhibitory concentration index (FICI) (Staphylococcus aureus [25]): 0.0625; fractional inhibitory concentration index (FICI) (Staphylococcus aureus [26]): 0.5; fractional inhibitory concentration index (FICI) (Staphylococcus aureus [27]): 0.63; fractional inhibitory concentration index (FICI) (Staphylococcus aureus [28]): 1; Activity (J774): Non-Toxic; Activity (Staphylococcus aureus [29]): 0.7 log10CFU/ml; Activity (Staphylococcus aureus [30]): 0.9 log10CFU/ml
O=C(Nc1nnc(-c2cccs2)o1)c1ccc(F)cc1	32 (≈ 111 µM)	32 (≈ 111 µM)	–	–	–	–	–	–	–	–	–	–	–	–	–	–	–	–	–
O=C(Nc1nnc(-c2cccs2)o1)c1ccc(OC(F)F)cc1	32 (≈ 94.9 µM)	32 (≈ 94.9 µM)	–	–	–	–	–	–	–	–	–	–	–	–	–	–	–	–	–
